ChEMBL document CHEMBL4477202, “Synthesis and evaluation of duocarmycin SA analogs incorporating the methyl 1,2,8,8a-tetrahydrocyclopropa[c]imidazolo[4,5-e]indol-4-one-6-carboxylate (CImI) alkylation subunit” (Bioorg Med Chem, 2016)
Calls of active or inactive are those of the source. The rule behind the calls is not given here.

Assays:
[1] = Solvolysis reactivity of the compound in aqueous buffer assessed as half life at pH 2 by UV spectrophotometry
[2] = Solvolysis reactivity of the compound in aqueous buffer assessed as solvolytic rate constant at pH 2 by UV spectrophotometry
[3] = Solvolysis reactivity of the compound in phosphate buffer assessed as half life at pH 3 upto 187 hrs by UV spectrophotometry
In short: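 UV spectra taken hourly for the first 8 h, then every 12 h, over 0–187 h until absorbance stopped changing. Rate constant and t1/2 derived from initial (A_i) and final (A_f) absorbance.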

[4] = Solvolysis reactivity of the compound in presence of Pb(acac)2 at 23 degC in MeoH solution by UV spectrophotometry
[5] = Solvolysis reactivity of the compound in presence of Cd(acac)2 at 23 degC in MeoH solution by UV spectrophotometry
[6] = Solvolysis reactivity of the compound in presence of Cu(acac)2 at 23 degC in MeoH solution by UV spectrophotometry
[7] = Solvolysis reactivity of the compound in presence of Ni(acac)2 at 23 degC in MeoH solution by UV spectrophotometry
[8] = Solvolysis reactivity of the compound in presence of Zn(acac)2 at 23 degC in MeoH solution by UV spectrophotometry
Betapolyomavirus macacae [9] = experiment: Induction of alkylation at Simian virus 40 150-bp DNA w794 after 24 hrs by PAGE and autoradiography method
In short: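 Labelled w794 DNA incubated with agent at 23 °C for 24 h. Unbound agent removed by EtOH precipitation, then thermolysis at 100 °C for 30 min to cleave strands at alkylation sites. Fragments resolved by 8% denaturing PAGE and read by autoradiography, alongside untreated control DNA and Sanger G, C, A, T sequencing lanes.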

L1210 = experiment: Cytotoxicity against mouse L1210 cells assessed as cell growth inhibition; type: functional, cell-based
[10] = Solvolysis reactivity of the compound in phosphate buffer at pH 7 upto 187 hrs by UV spectrophotometry
Betapolyomavirus macacae [11] = experiment: Induction of alkylation at Simian virus 40 150-bp DNA w794 at 10^-5 to 10^-7/M after 24 hrs by PAGE and autoradiography method
In short: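 w794 DNA incubated with agent at 23 °C for 24 h. Unbound agent was removed by EtOH precipitation, then the DNA was heated at 100 °C for 30 min to cleave strands at alkylated sites. Fragments were resolved by 8% denaturing PAGE against Sanger G, C, A and T sequencing lanes and untreated control DNA, and detected by autoradiography.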

## Cc1c[nH]c2c1[C@@]13C[C@@H]1CN(C(=O)OC(C)(C)C)C3=CC2=O
[1]
  T1/2: 37 h
[2]
  K: 5.26 ×10⁻⁶ /s

## COC(=O)c1nc2c([nH]1)C(=O)C=C1N(C(=O)OC(C)(C)C)CC3CC123 (stereo unspecified)
[3]
  T1/2: 34.7 h
[4]
  Stability: Stable
[5]
  Stability: Stable
[6]
  Stability: Stable
[7]
  Stability: Stable
[8]
  Stability: Stable

## COC(=O)c1nc2c([nH]1)C(=O)C=C1N(C(=O)c3cc4cc(OC)c(OC)c(OC)c4[nH]3)C[C@H]3C[C@]123
Betapolyomavirus macacae [9]
  Activity: inactive
L1210
  IC50: 0.05 nM

## COC(=O)c1cc2c([nH]1)C(=O)C=C1N(C(=O)c3cc4cc(NC(=O)c5cc6ccccc6[nH]5)ccc4[nH]3)C[C@@H]3C[C@@]123
L1210
  IC50: 0.15 nM

## COC(=O)c1nc2c([nH]1)C(=O)C=C1N(C(=O)c3cc4cc(NC(=O)c5cc6ccccc6[nH]5)ccc4[nH]3)C[C@@H]3C[C@@]123
L1210
  IC50: 0.7 nM

## COC(=O)c1cc2c([nH]1)C(=O)C=C1N(C(=O)c3cc4cc(NC(=O)c5cc6ccccc6[nH]5)ccc4[nH]3)C[C@H]3C[C@]123
L1210
  IC50: 0.004 nM

## COC(=O)c1nc2c([nH]1)C(=O)C=C1N(C(=O)c3cc4cc(OC)c(OC)c(OC)c4[nH]3)C[C@@H]3C[C@@]123
L1210
  IC50: 2.2 nM

## COC(=O)c1nc2c([nH]1)C(=O)C=C1N(C(=O)OC(C)(C)C)C[C@@H]3C[C@@]123
L1210
  IC50: 1100 nM

## COC(=O)c1cc2c([nH]1)C(=O)C=C1N(C(=O)OC(C)(C)C)CC3CC123 (stereo unspecified)
[3]
  T1/2: 177 h
[4]
  Stability: Stable
[5]
  Stability: Stable
[10]
  Stability: Stable
[6]
  Stability: Stable
[7]
  Stability: Stable
[8]
  Stability: Stable

## COC(=O)c1nc2c3c(cc(O)c2[nH]1)N(C(=O)c1cc2cc(OC)c(OC)c(OC)c2[nH]1)C[C@H]3CCl
Betapolyomavirus macacae [11]
  Activity: Active

## COC(=O)c1cc2c([nH]1)C(=O)C=C1N(C(=O)c3cc4cc(OC)c(OC)c(OC)c4[nH]3)C[C@H]3C[C@]123
Betapolyomavirus macacae [9]
  Activity: Active

## COC(=O)c1nc2c([nH]1)C(=O)C=C1N(C(=O)OC(C)(C)C)C[C@H]3C[C@]123
L1210
  IC50: 70 nM

## COC(=O)c1nc2c([nH]1)C(=O)C=C1N(C(=O)c3cc4cc(NC(=O)c5cc6ccccc6[nH]5)ccc4[nH]3)C[C@H]3C[C@]123
L1210
  IC50: 0.04 nM
